Data set [1] has as its target Platelet-derived growth factor receptor alpha (Homo sapiens) (UniProt P16234). As to the kind of experiment: Inhibition of PDGFR-alpha (unknown origin) at 10 nM relative to control. The procedure, abridged: (§1)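 Purified recombinant kinase domains run in ELISA on precoated poly(Glu,Tyr) 4:1 (20 µg/mL) with 10 µM ATP in 50 mM HEPES pH 7.4, 50 mM MgCl2, 0.5 mM MnCl2, 0.2 mM Na3VO4, 1 mM DTT; 1% DMSO control; 60 min at 37 °C. Phosphotyrosine read by PY99 antibody, HRP anti-mouse IgG, OPD/H2O2 at 490 nm; inhibition = [1−A490/A490control]×100%; two separate experiments.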

Data set [2] deals with Receptor tyrosine-protein kinase erbB-4 (Homo sapiens) (UniProt Q15303). As to the kind of experiment: Inhibition of ErbB4 (unknown origin) at 100 nM relative to control. The procedure, abridged:
as §1

Data set [3] has the same target. As to the kind of experiment: Inhibition of ErbB4 (unknown origin) at 10 nM relative to control. The procedure, abridged:
as §1

Data set [4] has as its target Fibroblast growth factor receptor 3 (Homo sapiens) (UniProt P22607). The experiment in a line: Inhibition of FGFR3 (unknown origin) at 10 nM relative to control. The gist of the method: as §1
The target in data set [5] is Fibroblast growth factor receptor 2 (Homo sapiens) (UniProt P21802). The experiment in a line: Inhibition of FGFR2 in human SNU-16 cells assessed as decrease in ERK phosphorylation at 25 to 200 nM after 2 hrs by Western blot analysis. Type of data set: cell-based. The procedure, abridged: (§2)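 SNU-16 cells exposed to compound for 2 h at 37 °C, lysed in 1× SDS sample buffer, resolved by 10% SDS-PAGE and blotted to nitrocellulose; probed for phospho-FGFR, FGFR2, phospho-ERK, ERK and GAPDH, then HRP anti-rabbit or anti-mouse IgG; enhanced chemiluminescence detection.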
Chain of Fibroblast growth factor receptor 2 (Homo sapiens) (P21802 22-821 limits assumed): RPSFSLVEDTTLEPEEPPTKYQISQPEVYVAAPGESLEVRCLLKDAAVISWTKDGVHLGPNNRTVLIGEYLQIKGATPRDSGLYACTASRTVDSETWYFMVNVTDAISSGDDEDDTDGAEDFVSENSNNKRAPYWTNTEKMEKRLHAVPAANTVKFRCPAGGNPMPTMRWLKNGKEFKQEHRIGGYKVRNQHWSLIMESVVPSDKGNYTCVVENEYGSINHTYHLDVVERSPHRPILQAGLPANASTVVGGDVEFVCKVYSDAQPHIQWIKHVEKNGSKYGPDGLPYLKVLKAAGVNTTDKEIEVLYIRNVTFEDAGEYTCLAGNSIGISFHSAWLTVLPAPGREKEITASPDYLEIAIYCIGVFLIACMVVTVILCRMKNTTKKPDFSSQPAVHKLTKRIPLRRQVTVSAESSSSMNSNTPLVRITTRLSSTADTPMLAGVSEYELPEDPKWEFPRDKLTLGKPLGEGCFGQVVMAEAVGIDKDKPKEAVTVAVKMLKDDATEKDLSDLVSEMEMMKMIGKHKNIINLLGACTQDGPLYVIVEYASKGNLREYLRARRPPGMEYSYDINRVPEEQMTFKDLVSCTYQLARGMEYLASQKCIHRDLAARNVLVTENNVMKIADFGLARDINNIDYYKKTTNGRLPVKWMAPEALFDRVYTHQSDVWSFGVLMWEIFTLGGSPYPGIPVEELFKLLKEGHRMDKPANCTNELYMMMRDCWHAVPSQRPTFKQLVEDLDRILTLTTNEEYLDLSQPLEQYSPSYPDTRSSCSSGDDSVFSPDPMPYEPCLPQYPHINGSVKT
In general terms: Immunoblotting shows a protein as a band on a membrane.

The nature of data set [6]: Half life in ICR(CD-1) mouse at 10 mg/kg, po administered via gavage by triple quadrupole mass spectrometric analysis. Type of data set: ADME, organism-based. The note with it: in vivo. The procedure, abridged: (§3)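 Oral gavage at 1 mg/mL in 1% Tween80/water to male ICR mice (18-22 g, n=3). Plasma sampled at 0.25, 0.5, 1, 2, 4, 8 and 24 h, protein precipitated with methanol:acetonitrile (1:1) containing internal standard, and quantified by UPLC-triple quadrupole MS. AUC and MRT were taken from per-animal time-concentration curves. Cmax is the maximum plasma level and Tmax the time to reach it.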

Data set [7] deals with Fibroblast growth factor receptor 2 (Homo sapiens) (UniProt P21802). As to the kind of experiment: Inhibition of FGFR2 phosphorylation in human SNU-16 cells after 2 hrs by Western blot analysis. Type of data set: cell-based. The gist of the method: as §2
Data set [8] addresses ALK tyrosine kinase receptor (Homo sapiens) (UniProt Q9UM73). As to the kind of experiment: Inhibition of ALK (unknown origin) at 1000 nM relative to control.
Data set [9] is described as follows: Antiproliferative activity against human UM-UC-14 cells harboring FGFR3 mutation after 72 hrs by CCK8 assay. Type of data set: functional, cell-based. The note with it: UMUC14, 72 h. The gist of the method: (§4)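 Cells seeded at low density in growth medium and compounds added the next day. Incubated 72 h, then proliferation read by sulforhodamine B, MTT or CCK-8. IC50 obtained by four-parameter concentration-response curve fitting.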
Background: Formazan colour is commonly taken as a measure of viable cells.

For data set [10], the system named is SNU-16. The experiment in a line: Antiproliferative activity against FGFR2 amplified human SNU16 cells after 72 hrs by CCK8 assay. It is filed as functional, cell-based. The conditions noted are these: SNU-16, 72 h. The procedure, abridged:
as §4

The target of data set [11] is ALK tyrosine kinase receptor (Homo sapiens) (UniProt Q9UM73). The experiment in a line: Inhibition of ALK (unknown origin) at 100 nM relative to control.
Chain of ALK tyrosine kinase receptor (Homo sapiens) (Q9UM73 19-1620 limits assumed): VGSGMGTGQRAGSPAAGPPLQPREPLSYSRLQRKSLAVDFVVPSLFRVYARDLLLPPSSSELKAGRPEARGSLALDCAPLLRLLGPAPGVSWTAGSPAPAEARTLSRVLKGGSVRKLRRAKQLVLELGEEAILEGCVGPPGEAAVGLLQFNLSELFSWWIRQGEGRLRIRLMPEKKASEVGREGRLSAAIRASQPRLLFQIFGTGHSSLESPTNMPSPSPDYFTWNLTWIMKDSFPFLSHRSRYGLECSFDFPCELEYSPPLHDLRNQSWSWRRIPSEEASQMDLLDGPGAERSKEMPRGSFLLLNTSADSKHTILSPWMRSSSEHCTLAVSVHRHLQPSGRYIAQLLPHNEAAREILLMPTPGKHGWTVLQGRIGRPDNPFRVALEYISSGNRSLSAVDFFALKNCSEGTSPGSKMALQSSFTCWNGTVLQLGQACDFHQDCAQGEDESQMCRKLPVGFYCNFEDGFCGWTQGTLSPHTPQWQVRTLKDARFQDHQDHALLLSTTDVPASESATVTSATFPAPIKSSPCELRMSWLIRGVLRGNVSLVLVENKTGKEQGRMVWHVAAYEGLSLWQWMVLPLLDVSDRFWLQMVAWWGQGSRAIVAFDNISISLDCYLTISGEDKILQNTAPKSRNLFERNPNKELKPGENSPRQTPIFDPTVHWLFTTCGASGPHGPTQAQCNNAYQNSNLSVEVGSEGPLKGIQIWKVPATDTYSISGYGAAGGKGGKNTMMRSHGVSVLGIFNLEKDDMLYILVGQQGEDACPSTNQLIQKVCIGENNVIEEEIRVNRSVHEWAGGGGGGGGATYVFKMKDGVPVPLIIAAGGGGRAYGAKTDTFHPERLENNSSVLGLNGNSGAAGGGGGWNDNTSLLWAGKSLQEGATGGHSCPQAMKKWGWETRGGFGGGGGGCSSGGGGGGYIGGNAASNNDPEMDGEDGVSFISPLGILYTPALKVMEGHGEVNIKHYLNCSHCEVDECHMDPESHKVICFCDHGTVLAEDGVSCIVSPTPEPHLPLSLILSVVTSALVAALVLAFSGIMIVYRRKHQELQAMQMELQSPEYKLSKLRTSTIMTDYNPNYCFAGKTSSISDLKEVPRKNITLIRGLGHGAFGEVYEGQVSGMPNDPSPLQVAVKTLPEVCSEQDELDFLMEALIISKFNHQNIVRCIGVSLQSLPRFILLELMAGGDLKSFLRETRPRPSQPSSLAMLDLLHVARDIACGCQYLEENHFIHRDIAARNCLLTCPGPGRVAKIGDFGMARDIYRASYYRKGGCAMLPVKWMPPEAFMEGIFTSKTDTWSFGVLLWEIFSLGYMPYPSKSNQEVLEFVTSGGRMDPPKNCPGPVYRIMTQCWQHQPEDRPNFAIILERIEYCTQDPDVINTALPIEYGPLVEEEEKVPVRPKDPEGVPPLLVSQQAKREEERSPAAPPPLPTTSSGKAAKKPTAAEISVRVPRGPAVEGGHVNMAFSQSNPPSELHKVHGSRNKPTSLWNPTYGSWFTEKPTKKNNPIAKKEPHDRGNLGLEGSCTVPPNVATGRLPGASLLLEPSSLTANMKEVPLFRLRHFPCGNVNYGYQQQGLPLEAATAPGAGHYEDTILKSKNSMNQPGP
In data set [12] the target is Receptor-type tyrosine-protein kinase FLT3 (Homo sapiens) (UniProt P36888). The experiment in a line: Inhibition of FLT-3 (unknown origin) at 1000 nM relative to control. The procedure, abridged:
as §1

Data set [13] has as its target Platelet-derived growth factor receptor beta (Homo sapiens) (UniProt P09619). The experiment in a line: Inhibition of PDGFR-beta (unknown origin) at 100 nM relative to control. The procedure, abridged:
as §1

The target of data set [14] is Mitogen-activated protein kinase 1 (Homo sapiens) (UniProt P28482). As to the kind of experiment: Inhibition of ERK2 (unknown origin) at 10 nM relative to control.
Chain of Mitogen-activated protein kinase 1 (Homo sapiens) (P28482 whole entry): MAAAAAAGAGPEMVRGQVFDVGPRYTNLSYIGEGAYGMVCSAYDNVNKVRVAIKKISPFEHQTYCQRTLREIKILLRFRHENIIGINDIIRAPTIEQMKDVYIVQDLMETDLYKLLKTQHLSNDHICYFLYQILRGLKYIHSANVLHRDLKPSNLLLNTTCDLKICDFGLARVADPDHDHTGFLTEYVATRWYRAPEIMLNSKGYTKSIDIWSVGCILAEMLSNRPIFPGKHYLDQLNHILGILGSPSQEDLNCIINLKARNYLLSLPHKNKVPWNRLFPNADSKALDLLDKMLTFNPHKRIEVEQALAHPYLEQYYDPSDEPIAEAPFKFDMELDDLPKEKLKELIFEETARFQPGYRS
In data set [15] the target is Tyrosine-protein kinase receptor UFO (Homo sapiens) (UniProt P30530). The experiment in a line: Inhibition of AXL (unknown origin) at 10 nM relative to control.
Chain of Tyrosine-protein kinase receptor UFO (Homo sapiens) (P30530 whole entry): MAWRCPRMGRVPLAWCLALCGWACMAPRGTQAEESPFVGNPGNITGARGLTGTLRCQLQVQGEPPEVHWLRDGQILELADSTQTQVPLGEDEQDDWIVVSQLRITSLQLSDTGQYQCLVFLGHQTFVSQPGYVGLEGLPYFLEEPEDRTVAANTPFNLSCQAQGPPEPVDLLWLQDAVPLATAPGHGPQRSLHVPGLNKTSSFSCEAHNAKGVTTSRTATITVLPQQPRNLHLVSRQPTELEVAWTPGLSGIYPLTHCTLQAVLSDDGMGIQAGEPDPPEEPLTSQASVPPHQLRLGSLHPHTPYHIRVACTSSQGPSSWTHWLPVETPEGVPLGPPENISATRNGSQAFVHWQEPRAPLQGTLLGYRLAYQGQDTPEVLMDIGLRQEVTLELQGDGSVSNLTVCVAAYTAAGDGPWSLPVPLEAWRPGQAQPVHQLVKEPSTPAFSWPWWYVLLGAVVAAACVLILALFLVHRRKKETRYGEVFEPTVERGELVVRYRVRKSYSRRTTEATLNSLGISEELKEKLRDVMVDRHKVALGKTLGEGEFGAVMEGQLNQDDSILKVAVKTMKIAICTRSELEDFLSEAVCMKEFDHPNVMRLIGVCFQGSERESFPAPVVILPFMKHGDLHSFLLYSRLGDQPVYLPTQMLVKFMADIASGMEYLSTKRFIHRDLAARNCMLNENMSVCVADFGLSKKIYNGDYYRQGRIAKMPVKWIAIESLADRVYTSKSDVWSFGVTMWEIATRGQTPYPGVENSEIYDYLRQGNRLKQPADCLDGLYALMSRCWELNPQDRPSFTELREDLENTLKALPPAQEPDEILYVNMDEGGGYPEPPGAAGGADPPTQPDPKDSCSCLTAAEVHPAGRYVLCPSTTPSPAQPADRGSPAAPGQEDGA
Data set [16] is described as follows: Cmax in ICR(CD-1) mouse at 10 mg/kg, po administered via gavage by triple quadrupole mass spectrometric analysis. It is filed as ADME, organism-based. Also noted: dose 10 mg/kg, route oral. The conditions noted are these: in vivo. The procedure, abridged:
as §3

Data set [17] deals with Mitogen-activated protein kinase 1 (Homo sapiens) (UniProt P28482). The experiment in a line: Inhibition of ERK2 (unknown origin) at 1000 nM relative to control.
For data set [18], the target named is T1, Ephrin type-B receptor 2 (Homo sapiens) (UniProt P29323).
T1 sequence (whole entry): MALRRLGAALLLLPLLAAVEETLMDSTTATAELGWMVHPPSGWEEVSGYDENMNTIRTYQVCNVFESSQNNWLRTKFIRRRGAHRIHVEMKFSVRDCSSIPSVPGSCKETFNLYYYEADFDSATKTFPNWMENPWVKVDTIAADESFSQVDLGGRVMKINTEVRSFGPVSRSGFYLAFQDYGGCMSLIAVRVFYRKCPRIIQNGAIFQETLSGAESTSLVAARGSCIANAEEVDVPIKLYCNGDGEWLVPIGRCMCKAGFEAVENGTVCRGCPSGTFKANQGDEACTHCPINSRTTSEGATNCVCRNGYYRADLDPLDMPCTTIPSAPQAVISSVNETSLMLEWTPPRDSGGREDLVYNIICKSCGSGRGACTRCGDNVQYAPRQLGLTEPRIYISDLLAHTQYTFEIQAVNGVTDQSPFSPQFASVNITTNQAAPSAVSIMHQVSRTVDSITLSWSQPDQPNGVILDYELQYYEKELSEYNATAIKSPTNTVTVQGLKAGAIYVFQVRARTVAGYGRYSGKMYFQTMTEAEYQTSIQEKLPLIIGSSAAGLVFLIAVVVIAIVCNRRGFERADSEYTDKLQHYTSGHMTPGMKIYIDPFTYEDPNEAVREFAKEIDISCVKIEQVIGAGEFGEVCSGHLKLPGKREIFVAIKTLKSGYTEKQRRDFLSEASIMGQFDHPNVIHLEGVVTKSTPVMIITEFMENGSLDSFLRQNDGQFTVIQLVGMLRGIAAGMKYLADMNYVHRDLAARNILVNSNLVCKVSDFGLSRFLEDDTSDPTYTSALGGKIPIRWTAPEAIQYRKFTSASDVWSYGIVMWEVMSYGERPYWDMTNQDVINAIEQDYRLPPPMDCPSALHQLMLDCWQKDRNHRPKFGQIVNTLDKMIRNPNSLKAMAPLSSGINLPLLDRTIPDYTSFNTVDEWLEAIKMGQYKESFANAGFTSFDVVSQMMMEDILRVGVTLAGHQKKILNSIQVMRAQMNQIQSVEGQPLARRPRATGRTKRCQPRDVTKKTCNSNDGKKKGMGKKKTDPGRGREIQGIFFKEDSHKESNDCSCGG
The experiment in a line: Inhibition of EPH-B2 (unknown origin) at 1000 nM relative to control. The gist of the method:
as §1

For data set [19], the target named is Insulin-like growth factor 1 receptor (Homo sapiens) (UniProt P08069). As to the kind of experiment: Inhibition of IGF1R (unknown origin) at 10 nM relative to control. The gist of the method:
as §1

Molecules are shown by their SMILES. Activity calls are given as the source filed them. No cut-off for these calls is given here.

The inhibition is the drop in the measured response relative to a control, in per cent. The half-life is the time in which the quantity being followed falls by half. Low readings indicate rapid decline, high ones slow decline. By IC50 is commonly meant the concentration at which inhibition is half-maximal. By Cmax is commonly meant the peak of the concentration-time curve.

Chain of Receptor tyrosine-protein kinase erbB-4 (Homo sapiens) (Q15303 whole entry): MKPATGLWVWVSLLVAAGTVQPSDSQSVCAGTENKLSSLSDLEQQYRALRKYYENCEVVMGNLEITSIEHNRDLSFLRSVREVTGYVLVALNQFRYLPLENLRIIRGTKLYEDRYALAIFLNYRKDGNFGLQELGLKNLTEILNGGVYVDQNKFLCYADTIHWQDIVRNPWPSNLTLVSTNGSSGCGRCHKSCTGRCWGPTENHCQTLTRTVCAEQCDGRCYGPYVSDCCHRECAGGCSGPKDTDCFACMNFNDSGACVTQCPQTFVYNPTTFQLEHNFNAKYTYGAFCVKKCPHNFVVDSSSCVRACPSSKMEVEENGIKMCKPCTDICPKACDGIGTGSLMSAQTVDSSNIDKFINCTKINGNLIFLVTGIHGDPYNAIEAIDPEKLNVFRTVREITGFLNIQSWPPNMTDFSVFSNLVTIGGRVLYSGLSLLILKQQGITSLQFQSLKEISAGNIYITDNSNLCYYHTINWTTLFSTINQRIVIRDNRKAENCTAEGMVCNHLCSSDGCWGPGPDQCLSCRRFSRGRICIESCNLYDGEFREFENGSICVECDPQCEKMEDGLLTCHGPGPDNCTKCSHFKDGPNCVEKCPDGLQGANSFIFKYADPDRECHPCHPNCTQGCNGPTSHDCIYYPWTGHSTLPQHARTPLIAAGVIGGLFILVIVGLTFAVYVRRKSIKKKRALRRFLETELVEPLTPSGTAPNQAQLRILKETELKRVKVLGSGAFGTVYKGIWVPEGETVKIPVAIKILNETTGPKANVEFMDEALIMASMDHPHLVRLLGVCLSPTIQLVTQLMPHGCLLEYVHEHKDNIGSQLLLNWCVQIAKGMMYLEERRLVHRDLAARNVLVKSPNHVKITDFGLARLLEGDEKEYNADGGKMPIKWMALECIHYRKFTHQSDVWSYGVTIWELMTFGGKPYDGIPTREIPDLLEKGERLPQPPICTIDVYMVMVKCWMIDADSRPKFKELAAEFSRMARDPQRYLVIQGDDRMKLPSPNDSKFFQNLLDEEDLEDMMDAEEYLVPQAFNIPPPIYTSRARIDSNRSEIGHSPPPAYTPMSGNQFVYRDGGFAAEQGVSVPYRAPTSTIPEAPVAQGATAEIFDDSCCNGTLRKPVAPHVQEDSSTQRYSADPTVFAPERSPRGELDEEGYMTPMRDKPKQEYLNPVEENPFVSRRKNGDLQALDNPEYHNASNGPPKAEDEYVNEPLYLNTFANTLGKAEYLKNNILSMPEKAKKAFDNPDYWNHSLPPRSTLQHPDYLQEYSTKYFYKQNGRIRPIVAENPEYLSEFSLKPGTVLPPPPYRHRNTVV

`Cc1ccc(C(=O)Nc2cccc(C(F)(F)F)c2)cc1-c1ccc2c(-c3cnn(C4CC4)c3)n[nH]c2c1`: the inhibition was 59.7% in data set [1]; 0% in data set [2]; 0% in data set [3]; 52.3% in data set [4]; “Dose-dependent effect” in data set [7]; 93.5% in data set [8]. Besides, the inhibition came out at 71.7% in [11]; 86.2% in [12]; 99.1% in data set [13]; 0.3% in data set [14]; 42% in [15]; 2.7% in data set [17]. Moreover, the inhibition in [18] was found to be 86.9%; in data set [19] it was 0%. Also, in [5], the inhibition entry is “Active”. Besides, the half-life in data set [6] is 3.05 h. Besides, the IC50 in [9] was 307 nM; in data set [10], 93.4 nM. The same compound had a Cmax in [16] of 1120 ng/mL.

Source of the values: ChEMBL document CHEMBL4411287, “Discovery and optimization of a series of 3-substituted indazole derivatives as multi-target kinase inhibitors for the treatment of lung squamous cell carcinoma” (Eur J Med Chem, 2019).
